In ChEMBL document CHEMBL1135382, “First dual NK(1) antagonists-serotonin reuptake inhibitors: synthesis and SAR of a new class of potential antidepressants” (Bioorg Med Chem Lett, 2002):

Experiments:
Substance-P receptor [1] = biological target: T1, Substance-P receptor (Homo sapiens, UniProt P25103); test: Binding affinity at human Tachykinin receptor 1 expressed in CHO cells by [3H]-substance P displacement.; assay type: cell-based
How it was run: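 Membranes (10–20 μg protein) from CHO cells expressing human NK1 receptor were incubated 60 min at 25 °C in 50 mM Tris–HCl pH 7.4 with 2 mM MgCl2, 100 μg/mL bacitracin and 0.25 nM [3H]substance P.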

[2] = biological target: Sodium-dependent serotonin transporter (Rattus norvegicus, UniProt P31652); test: Binding affinity at serotonin transporter from rat cerebral cortex by [3H]-paroxetine displacement.; assay type: tissue-based
Chain of Sodium-dependent serotonin transporter (P31652 whole entry): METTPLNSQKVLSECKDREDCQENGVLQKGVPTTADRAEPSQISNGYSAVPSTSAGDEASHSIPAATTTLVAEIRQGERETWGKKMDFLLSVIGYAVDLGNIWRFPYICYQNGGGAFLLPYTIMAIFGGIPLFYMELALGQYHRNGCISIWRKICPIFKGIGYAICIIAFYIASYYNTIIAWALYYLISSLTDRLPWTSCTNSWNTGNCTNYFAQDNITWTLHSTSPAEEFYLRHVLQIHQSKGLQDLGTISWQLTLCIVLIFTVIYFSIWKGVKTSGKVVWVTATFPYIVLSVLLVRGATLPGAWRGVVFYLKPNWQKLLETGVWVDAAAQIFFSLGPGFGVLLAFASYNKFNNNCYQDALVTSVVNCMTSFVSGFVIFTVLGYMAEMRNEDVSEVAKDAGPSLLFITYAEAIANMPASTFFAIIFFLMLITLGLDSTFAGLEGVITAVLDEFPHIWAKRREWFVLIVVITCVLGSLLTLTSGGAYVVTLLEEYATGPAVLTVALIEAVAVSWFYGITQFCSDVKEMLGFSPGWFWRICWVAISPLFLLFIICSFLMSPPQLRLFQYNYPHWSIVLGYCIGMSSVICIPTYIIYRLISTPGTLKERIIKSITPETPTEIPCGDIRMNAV
How it was run: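 Rat cerebral cortex membranes (100–200 μg protein) were incubated 120 min at 25 °C in 50 mM Tris–HCl pH 7.4 with 2 mM MgCl2 and 0.05 nM radioligand. Nonspecific binding was defined with 5 μM imipramine.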

[3] = Lipophilicity; assay type: physicochemical
Substance-P receptor [4] = biological target: T1, Substance-P receptor; test: Binding affinity towards human Tachykinin receptor 1 expressed in CHO cells using [3H]-substance P; Less than 50% inhibition at 10e-5 M; assay type: cell-based

T1 sequence (P25103 whole entry): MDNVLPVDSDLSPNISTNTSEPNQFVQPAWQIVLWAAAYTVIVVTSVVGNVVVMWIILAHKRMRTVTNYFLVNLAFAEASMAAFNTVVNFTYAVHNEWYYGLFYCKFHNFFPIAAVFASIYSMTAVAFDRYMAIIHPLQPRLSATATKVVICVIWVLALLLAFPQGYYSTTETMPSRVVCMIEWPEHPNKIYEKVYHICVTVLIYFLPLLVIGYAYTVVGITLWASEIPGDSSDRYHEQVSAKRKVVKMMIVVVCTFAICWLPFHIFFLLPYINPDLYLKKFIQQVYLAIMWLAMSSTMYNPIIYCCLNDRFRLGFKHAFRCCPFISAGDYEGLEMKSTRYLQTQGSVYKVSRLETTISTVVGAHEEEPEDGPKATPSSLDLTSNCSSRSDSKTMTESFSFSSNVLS

| SMILES | IC50 (Substance-P receptor [1]) | IC50 [2] | Log K' IAM [3] | inhibition (Substance-P receptor [4]) |
| --- | --- | --- | --- | --- |
| O=C(CCc1cc(C(F)(F)F)cc(C(F)(F)F)c1)N(Cc1ccc(F)cc1)C1CCNCC1 | 31.6 nM | 316 nM | 2.9 |  |
| O=C(COc1cc(C(F)(F)F)cc(C(F)(F)F)c1)N(Cc1ccccc1Cl)C1CCNCC1 | 126 nM | 158 nM | 3.2 |  |
| Cc1cc(C)cc(OCC(=O)N(Cc2cccc(Cl)c2)C2CCNCC2)c1 | 100 nM | 25.1 nM | 2.6 |  |
| Fc1ccc(CN(CCCc2cc(C(F)(F)F)cc(C(F)(F)F)c2)C2CCNCC2)cc1 | 126 nM | 25.1 nM | 3.8 |  |
| Cc1cccc(CN(C(=O)CCc2cc(C(F)(F)F)cc(C(F)(F)F)c2)C2CCNCC2)c1 | 25.1 nM | 200 nM | 3.2 |  |
| O=C(CCc1cc(C(F)(F)F)cc(C(F)(F)F)c1)N(c1ccc(F)cc1)C1CCNCC1 | 200 nM | 251 nM | 2.9 |  |
| O=C(COc1cc(C(F)(F)F)cc(C(F)(F)F)c1)N(c1ccc(Cl)c(Cl)c1)C1CCNCC1 | 31.6 nM | 158 nM | 3.4 |  |
| O=C(COc1cc(C(F)(F)F)cc(C(F)(F)F)c1)N(c1cccc(Cl)c1)C1CCNCC1 | 200 nM | 158 nM | 3 |  |
| O=C(COc1cc(C(F)(F)F)cc(C(F)(F)F)c1)N(c1ccc(F)cc1)C1CCNCC1 | 316 nM | 631 nM | 2.5 |  |
| O=C(COc1cc(Cl)cc(Cl)c1)N(Cc1cccc(Cl)c1)C1CCNCC1 | 126 nM | 50.1 nM | 3.1 |  |
| O=C(COc1cc(F)cc(C(F)(F)F)c1)N(Cc1cccc(Cl)c1)C1CCNCC1 |  | 100 nM | 2.9 | < 5% |
| O=C(COc1cc(C(F)(F)F)cc(C(F)(F)F)c1)N(c1cc(Cl)cc(Cl)c1)C1CCNCC1 |  | 158 nM | 3.4 | < 5% |
| O=C(COc1cc(F)cc(F)c1)N(Cc1cccc(Cl)c1)C1CCNCC1 |  | 20 nM | 2.4 | < 5% |
| Fc1ccc(N(CCCc2cc(C(F)(F)F)cc(C(F)(F)F)c2)C2CCNCC2)cc1 | 50.1 nM | 39.8 nM | 3.9 |  |
| O=C(COc1cc(C(F)(F)F)cc(C(F)(F)F)c1)N(Cc1cccc(Cl)c1)C1CCNCC1 | 25.1 nM | 158 nM | 3.4 |  |
| O=C(CCc1cc(C(F)(F)F)cc(C(F)(F)F)c1)N(Cc1ccccc1Cl)C1CCNCC1 | 100 nM | 200 nM | 3.2 |  |
| Cc1cccc(CN(C(=O)COc2cc(C(F)(F)F)cc(C(F)(F)F)c2)C2CCNCC2)c1 | 79.4 nM | 251 nM | 3.3 |  |
| O=C(COc1cc(F)cc(C(F)(F)F)c1)N(c1ccc(Cl)c(Cl)c1)C1CCNCC1 |  | 39.8 nM | 3 | < 5% |
